Assay results as given in ChEMBL document CHEMBL1126288, “Pyrimido[1,6-a]benzimidazoles: a new class of DNA gyrase inhibitors” (1992).
In brackets after ≈: the same amount, converted by molar mass.

Tests used:
Staphylococcus aureus = experiment: In vitro for antibacterial activity against Staphylococcus aureus 887; assay type: functional
Klebsiella oxytoca = experiment: In vitro for antibacterial activity against Klebsiella oxytoca 1082E; assay type: functional
[1] = target: DNA gyrase (Escherichia coli) (UniProt P0AES6+P0AES4); experiment: Inhibitory activity against Escherichia coli DNA gyrase (represented as MNEC); assay type: protein-complex assay
Method in brief: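 Supercoiling assay. Gyrase subunits mixed equimolar and reconstituted to A2B2 for 30 min at 25 °C. Compound 0.1–100 µg/mL, 37 °C, 30 min. Read on 0.8% agarose gel; MNEC = highest concentration leaving all DNA fully supercoiled.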

[2] = test system: Staphylococcus haemolyticus; experiment: In vitro for antibacterial activity against Staphylococcus haemolyticus 75 (quinolone-resistant); assay type: functional
Enterobacter cloacae = experiment: In vitro for antibacterial activity against Enterobacter cloacae P99; assay type: functional
Escherichia coli [3] = experiment: In vitro for antibacterial activity against Escherichia coli B (Ec(B)); assay type: functional
Micrococcus luteus = experiment: In vitro for antibacterial activity against Micrococcus luteus ATCC 8340; assay type: functional
Pseudomonas aeruginosa = experiment: In vitro for antibacterial activity against Pseudomonas aeruginosa 799/61; assay type: functional
Bacillus subtilis = experiment: In vitro for antibacterial activity against Bacillus subtilis ATCC 585369; assay type: functional
Escherichia coli [4] = experiment: In vitro for antibacterial activity against Escherichia coli 1527E (Ec(C)); assay type: functional
Escherichia coli [5] = experiment: In vitro for antibacterial activity against Escherichia coli 1346 (Ec(A)); assay type: functional

SMILES	MIC (Staphylococcus aureus)	MIC (Klebsiella oxytoca)	MNEC [1]	MIC [2]	MIC (Enterobacter cloacae)	MIC (Escherichia coli [3])	MIC (Micrococcus luteus)	MIC (Pseudomonas aeruginosa)	MIC (Bacillus subtilis)	MIC (Escherichia coli [4])	MIC (Escherichia coli [5])
CNn1c(=O)cc2n(C3CC3)c3cc(N4CCNCC4)c(F)cc3n2c1=O	16 µg/mL (≈ 43 µM)	8 µg/mL (≈ 21.5 µM)	0.1 µg/mL	128 µg/mL (≈ 344 µM)	4 µg/mL (≈ 10.7 µM)	0.5 µg/mL (≈ 1.34 µM)	128 µg/mL (≈ 344 µM)	32 µg/mL (≈ 85.9 µM)	8 µg/mL (≈ 21.5 µM)	8 µg/mL (≈ 21.5 µM)	1 µg/mL (≈ 2.69 µM)
Nn1c(=O)cc2n(C3CC3)c3cc(N4CCNCC4)c(F)cc3n2c1=O	64 µg/mL (≈ 179 µM)	4 µg/mL (≈ 11.2 µM)	0.2 µg/mL	> 64 µg/mL	2 µg/mL (≈ 5.58 µM)	0.25 µg/mL (≈ 0.698 µM)	> 64 µg/mL	8 µg/mL (≈ 22.3 µM)	4 µg/mL (≈ 11.2 µM)	2 µg/mL (≈ 5.58 µM)	1 µg/mL (≈ 2.79 µM)
CN(C)n1c(=O)cc2n(C3CC3)c3cc(N4CCNCC4)c(F)cc3n2c1=O	16 µg/mL (≈ 41.4 µM)	32 µg/mL (≈ 82.8 µM)	0.5 µg/mL	> 128 µg/mL	32 µg/mL (≈ 82.8 µM)	1 µg/mL (≈ 2.59 µM)	> 128 µg/mL	64 µg/mL (≈ 166 µM)	4 µg/mL (≈ 10.4 µM)	32 µg/mL (≈ 82.8 µM)	8 µg/mL (≈ 20.7 µM)
CCn1cc(C(=O)O)c(=O)c2cc(F)c(N3CCNCC3)cc21 [NORFLOXACIN]	4 µg/mL (≈ 12.5 µM)	0.25 µg/mL (≈ 0.783 µM)		> 64 µg/mL	0.25 µg/mL (≈ 0.783 µM)	0.12 µg/mL (≈ 0.376 µM)	32 µg/mL (≈ 100 µM)	1 µg/mL (≈ 3.13 µM)	1 µg/mL (≈ 3.13 µM)	0.12 µg/mL (≈ 0.376 µM)	0.12 µg/mL (≈ 0.376 µM)
CCn1c2cc(N3CCN(C)CC3)c(F)cc2n2c(=O)n(O)c(=O)cc12	16 µg/mL (≈ 44.3 µM)	4 µg/mL (≈ 11.1 µM)	1 µg/mL	16 µg/mL (≈ 44.3 µM)	2 µg/mL (≈ 5.53 µM)	1 µg/mL (≈ 2.77 µM)	16 µg/mL (≈ 44.3 µM)	2 µg/mL (≈ 5.53 µM)	8 µg/mL (≈ 22.1 µM)	4 µg/mL (≈ 11.1 µM)	2 µg/mL (≈ 5.53 µM)
CN1CCN(c2cc3c(cc2F)n2c(=O)[nH]c(=O)cc2n3C2CC2)CC1	16 µg/mL (≈ 44.8 µM)	8 µg/mL (≈ 22.4 µM)	1 µg/mL	> 32 µg/mL	4 µg/mL (≈ 11.2 µM)	0.25 µg/mL (≈ 0.7 µM)	> 32 µg/mL	32 µg/mL (≈ 89.5 µM)	4 µg/mL (≈ 11.2 µM)	2 µg/mL (≈ 5.6 µM)	2 µg/mL (≈ 5.6 µM)
CCn1c2cc(N3CCN(C)CC3)c(F)cc2n2c(=O)nc(N)cc12	> 32 µg/mL	> 32 µg/mL	> 10 µg/mL	> 32 µg/mL	> 32 µg/mL	> 32 µg/mL	> 32 µg/mL	> 32 µg/mL	> 32 µg/mL	> 32 µg/mL	> 32 µg/mL
O=c1cc2n(C3CC3)c3cc(N4CCNCC4)c(F)cc3n2c(=O)n1O	> 64 µg/mL	1 µg/mL (≈ 2.78 µM)	1 µg/mL	> 64 µg/mL	1 µg/mL (≈ 2.78 µM)	< 0.25 µg/mL	8 µg/mL (≈ 22.3 µM)	2 µg/mL (≈ 5.57 µM)	4 µg/mL (≈ 11.1 µM)	2 µg/mL (≈ 5.57 µM)	< 0.25 µg/mL
CCn1c2cc(N3CCNCC3)c(F)cc2n2c(=O)n(O)c(=O)cc12	> 64 µg/mL	16 µg/mL (≈ 46.1 µM)	1 µg/mL	> 64 µg/mL	8 µg/mL (≈ 23 µM)	8 µg/mL (≈ 23 µM)	32 µg/mL (≈ 92.1 µM)	4 µg/mL (≈ 11.5 µM)	32 µg/mL (≈ 92.1 µM)	32 µg/mL (≈ 92.1 µM)	8 µg/mL (≈ 23 µM)
CCn1c2cc(N3CCN(C)CC3)c(F)cc2n2c(=O)[nH]c(=O)cc12	> 32 µg/mL	> 32 µg/mL	2 µg/mL		16 µg/mL (≈ 46.3 µM)	2 µg/mL (≈ 5.79 µM)	> 32 µg/mL	> 32 µg/mL	16 µg/mL (≈ 46.3 µM)	32 µg/mL (≈ 92.7 µM)	16 µg/mL (≈ 46.3 µM)
CCn1c2cc(N3CCNCC3)c(F)cc2c2c(N)ncnc21	> 128 µg/mL	> 128 µg/mL	5 µg/mL	> 128 µg/mL	> 128 µg/mL	16 µg/mL (≈ 50.9 µM)		> 128 µg/mL		> 128 µg/mL	64 µg/mL (≈ 204 µM)
CN1CCN(c2cc3c(cc2F)n2c(=O)n(O)c(=O)cc2n3C2CC2)CC1	4 µg/mL (≈ 10.7 µM)	0.25 µg/mL (≈ 0.67 µM)	1 µg/mL	32 µg/mL (≈ 85.7 µM)	0.12 µg/mL (≈ 0.321 µM)	< 0.03 µg/mL	32 µg/mL (≈ 85.7 µM)	2 µg/mL (≈ 5.36 µM)	2 µg/mL (≈ 5.36 µM)	0.12 µg/mL (≈ 0.321 µM)	< 0.03 µg/mL
CN1CCN(c2c(F)cc3c(=O)c(C(=O)O)cn(CCF)c3c2F)CC1 [FLEROXACIN]	2 µg/mL (≈ 5.42 µM)	0.12 µg/mL (≈ 0.325 µM)		32 µg/mL (≈ 86.6 µM)	0.12 µg/mL (≈ 0.325 µM)	0.06 µg/mL (≈ 0.162 µM)	16 µg/mL (≈ 43.3 µM)	0.5 µg/mL (≈ 1.35 µM)	0.5 µg/mL (≈ 1.35 µM)	0.06 µg/mL (≈ 0.162 µM)	0.12 µg/mL (≈ 0.325 µM)
O=c1cc2n(C3CC3)c3cc(N4CCNCC4)c(F)cc3n2c(=O)[nH]1	> 32 µg/mL	16 µg/mL (≈ 46.6 µM)	0.2 µg/mL		8 µg/mL (≈ 23.3 µM)	0.5 µg/mL (≈ 1.46 µM)	> 32 µg/mL	32 µg/mL (≈ 93.2 µM)	8 µg/mL (≈ 23.3 µM)	8 µg/mL (≈ 23.3 µM)	2 µg/mL (≈ 5.82 µM)
CCn1c2cc(N3CCNCC3)c(F)cc2n2c(=O)[nH]c(=O)cc12	> 64 µg/mL	> 64 µg/mL	1 µg/mL		64 µg/mL (≈ 193 µM)	8 µg/mL (≈ 24.1 µM)	> 64 µg/mL	> 64 µg/mL	64 µg/mL (≈ 193 µM)	> 64 µg/mL	16 µg/mL (≈ 48.3 µM)
